Data set [1] addresses Retinoic acid receptor RXR-gamma (Homo sapiens) (UniProt P48443). Nature of the data set: Transactivation of human GAL4-fused RXRgamma ligand binding domain expressed in […] cells at 10 uM after 12 to 14 hrs by dual-glo luciferase reporter gene assay. In kind it is cell-based. The procedure, abridged: (§1)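 HEK293T cells in DMEM/10% FCS, Opti-MEM before Lipofectamine LTX transfection with pFR-Luc reporter, pRL-SV40 and pFA-CMV GAL4–LBD plasmid. 5 h later compound in 0.1% DMSO, Opti-MEM, overnight (12−14 h). Dual luciferase; firefly/renilla ×1000 = RLU, fold over DMSO control; triplicates, ≥3 independent repeats.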
A general note: A reporter such as luciferase makes a cellular process visible.

The target in data set [2] is G-protein coupled bile acid receptor 1 (Homo sapiens) (UniProt Q8TDU6). Briefly: Agonist activity at TGR5 (unknown origin) at 10 uM.
G-protein coupled bile acid receptor 1 (Homo sapiens), sequence (Q8TDU6 whole entry, the tested form may be a part): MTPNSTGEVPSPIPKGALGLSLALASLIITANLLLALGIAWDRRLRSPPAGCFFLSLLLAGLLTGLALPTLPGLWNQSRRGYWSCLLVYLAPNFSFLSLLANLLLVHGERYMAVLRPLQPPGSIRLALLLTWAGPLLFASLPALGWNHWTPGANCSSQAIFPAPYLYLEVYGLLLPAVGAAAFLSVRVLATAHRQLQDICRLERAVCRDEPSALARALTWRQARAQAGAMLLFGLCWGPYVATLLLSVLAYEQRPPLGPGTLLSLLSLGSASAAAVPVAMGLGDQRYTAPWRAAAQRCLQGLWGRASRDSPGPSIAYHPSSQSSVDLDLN
For data set [3], the target named is Nuclear receptor subfamily 1 group I member 3 (Homo sapiens, UniProt Q14994). Nature of the data set: Transactivation of human GAL4-fused CAR ligand binding domain expressed in […] cells at 10 uM after 12 to 14 hrs by dual-Glo luciferase reporter gene assay. In kind it is cell-based. The procedure, abridged:
as §1

The target of data set [4] is T1, Peroxisome proliferator-activated receptor gamma (Homo sapiens) (UniProt P37231).
T1 sequence (whole entry): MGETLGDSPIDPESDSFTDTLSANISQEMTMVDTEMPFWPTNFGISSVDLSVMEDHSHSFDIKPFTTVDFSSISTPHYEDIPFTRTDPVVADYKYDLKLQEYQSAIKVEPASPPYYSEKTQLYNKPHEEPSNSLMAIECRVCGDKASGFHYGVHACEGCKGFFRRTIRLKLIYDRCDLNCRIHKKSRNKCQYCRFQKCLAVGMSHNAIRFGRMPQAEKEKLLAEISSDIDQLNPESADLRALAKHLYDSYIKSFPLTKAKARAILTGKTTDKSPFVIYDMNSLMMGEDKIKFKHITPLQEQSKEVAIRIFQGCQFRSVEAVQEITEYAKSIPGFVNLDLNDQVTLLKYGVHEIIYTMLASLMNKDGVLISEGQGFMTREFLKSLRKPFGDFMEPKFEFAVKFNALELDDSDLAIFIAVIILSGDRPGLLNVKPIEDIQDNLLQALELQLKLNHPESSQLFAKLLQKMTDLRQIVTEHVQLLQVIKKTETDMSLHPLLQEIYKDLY
Nature of the data set: Transactivation of PPARgamma in human HepG2 cells assessed as CD36 mRNA expression at 10 uM after 8 to 16 hrs by SYBR green based qRT-PCR analysis relative to DMSO control. In kind it is cell-based. The procedure, abridged:
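HepG2 cells treated 8 or 16 h with compound or 0.1% DMSO, washed in cold PBS, RNA extracted; SYBR Green qRT-PCR in duplicate, ≥4 independent experiments (n = 3 for CD36/FAM3A). ΔΔCt method with GAPDH reference; expression as % of vehicle (100%). Pioglitazone 1 μM used as positive control for the PPARγ genes.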
On the technique in general: Real-time PCR tracks product formation cycle by cycle.

A further data set has as its target T2, Bile acid receptor (Homo sapiens, UniProt Q96RI1).
T2 sequence (Q96RI1 whole entry): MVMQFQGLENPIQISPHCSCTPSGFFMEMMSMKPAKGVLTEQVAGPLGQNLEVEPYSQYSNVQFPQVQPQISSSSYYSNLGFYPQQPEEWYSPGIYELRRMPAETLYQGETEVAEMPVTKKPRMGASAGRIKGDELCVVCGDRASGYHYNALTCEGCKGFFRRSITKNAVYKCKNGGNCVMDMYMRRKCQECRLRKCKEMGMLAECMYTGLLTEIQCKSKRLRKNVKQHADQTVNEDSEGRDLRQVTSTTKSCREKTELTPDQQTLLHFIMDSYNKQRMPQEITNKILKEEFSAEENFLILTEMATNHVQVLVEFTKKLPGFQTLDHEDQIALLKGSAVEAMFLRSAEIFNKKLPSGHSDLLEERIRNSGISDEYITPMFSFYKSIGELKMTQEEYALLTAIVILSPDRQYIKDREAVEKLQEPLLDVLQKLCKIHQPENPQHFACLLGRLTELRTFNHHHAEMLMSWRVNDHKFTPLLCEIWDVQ
Nature of the data set: Transactivation of FXR in human HepG2 cells assessed as CYP7A1 mRNA expression at 0.1 uM after 8 to 16 hrs by SYBR green based qRT-PCR analysis relative to DMSO control. Format: ADME, cell-based. The procedure, abridged: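 HepG2 cells incubated with compound (0.1 or 1 μM) or 0.1% DMSO for 8 or 16 h, washed with cold PBS, RNA extracted. Quantified by SYBR Green real-time PCR, duplicate samples, at least four independent experiments. ΔΔCt method with GAPDH as reference gene. Expressed as % of vehicle (set to 100%), mean ± SEM.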

Data set [5] deals with T3, Bifunctional epoxide hydrolase 2 (Homo sapiens) (UniProt P34913).
T3 sequence (whole entry): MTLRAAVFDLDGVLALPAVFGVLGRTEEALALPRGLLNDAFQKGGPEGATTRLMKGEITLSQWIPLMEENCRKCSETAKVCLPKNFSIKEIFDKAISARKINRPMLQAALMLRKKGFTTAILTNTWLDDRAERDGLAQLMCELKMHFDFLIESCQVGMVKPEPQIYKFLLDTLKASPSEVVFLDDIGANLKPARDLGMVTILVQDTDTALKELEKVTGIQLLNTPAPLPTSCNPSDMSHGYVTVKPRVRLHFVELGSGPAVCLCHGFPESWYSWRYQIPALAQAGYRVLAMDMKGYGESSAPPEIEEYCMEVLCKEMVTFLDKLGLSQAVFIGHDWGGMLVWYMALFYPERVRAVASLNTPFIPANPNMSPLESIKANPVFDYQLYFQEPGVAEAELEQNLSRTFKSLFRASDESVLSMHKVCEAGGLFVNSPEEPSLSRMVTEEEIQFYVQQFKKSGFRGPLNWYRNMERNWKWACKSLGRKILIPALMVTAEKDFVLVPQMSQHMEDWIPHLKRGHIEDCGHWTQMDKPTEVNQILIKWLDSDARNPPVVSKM
The following applies: 0.01 uM.

Data set [6] deals with T4, Bile acid receptor (Homo sapiens) (UniProt Q96RI1).
T4 sequence (whole entry): T2 sequence (Q96RI1 whole entry)
Nature of the data set: Transactivation of FXR in human HepG2 cells assessed as FGF19 mRNA expression at 1 uM after 8 to 16 hrs by SYBR green based qRT-PCR analysis relative to DMSO control. Format: cell-based. The procedure, abridged: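 HepG2 cells incubated with test compound (0.1 and 1 μM) or 0.1% DMSO for 8 or 16 h, washed in cold PBS, RNA extracted; target mRNA by SYBR Green qRT-PCR, duplicate samples, ≥4 independent experiments; comparative ΔΔCt with GAPDH reference, vehicle set as 100%.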

Data set [7] deals with T1, Peroxisome proliferator-activated receptor gamma (Homo sapiens). Briefly: Transactivation of human GAL4-fused PPARgamma ligand binding domain expressed in HEL293T cells at 10 uM after 12 to 14 hrs by dual-glo luciferase reporter gene assay relative to pioglitazone. Format: cell-based.
A short description of data set [8]: Metabolic stability in Sprague-Dawley rat liver microsomes assessed as compound remaining at 10 uM after 60 mins by HPLC analysis. Format: ADME, microsome. Conditions: read-out: Stability. (In general: Microsomes from liver hold many membrane-bound enzymes, among them those of drug oxidation.)
Data set [9] has as its target Retinoic acid receptor RXR-alpha (Homo sapiens) (UniProt P19793). Briefly: Transactivation of human GAL4-fused RXRalpha ligand binding domain expressed in […] cells at 10 uM after 12 to 14 hrs by dual-glo luciferase reporter gene assay. Format: cell-based. The procedure, abridged: as §1

SMILES strings stand for the structures. The source made the active and inactive calls. No cut-off for these calls is given here. A value given as a limit tells only on which side of the number the result lay.

Retinoic acid receptor RXR-gamma (Homo sapiens), sequence (P48443 whole entry, the tested form may be a part): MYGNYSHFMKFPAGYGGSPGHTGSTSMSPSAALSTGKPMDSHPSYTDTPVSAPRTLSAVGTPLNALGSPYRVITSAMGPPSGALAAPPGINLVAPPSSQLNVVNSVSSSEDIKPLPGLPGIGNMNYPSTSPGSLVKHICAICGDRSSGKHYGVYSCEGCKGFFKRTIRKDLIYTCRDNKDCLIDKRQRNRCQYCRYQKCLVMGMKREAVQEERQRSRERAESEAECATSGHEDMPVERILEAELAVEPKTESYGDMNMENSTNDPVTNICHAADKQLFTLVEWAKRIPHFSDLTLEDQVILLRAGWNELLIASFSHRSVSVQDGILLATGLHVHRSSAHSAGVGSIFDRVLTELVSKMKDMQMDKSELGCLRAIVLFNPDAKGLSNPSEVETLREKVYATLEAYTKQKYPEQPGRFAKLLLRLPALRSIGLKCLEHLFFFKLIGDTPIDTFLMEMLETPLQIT
Retinoic acid receptor RXR-alpha (Homo sapiens), sequence (P19793 whole entry, the tested form may be a part): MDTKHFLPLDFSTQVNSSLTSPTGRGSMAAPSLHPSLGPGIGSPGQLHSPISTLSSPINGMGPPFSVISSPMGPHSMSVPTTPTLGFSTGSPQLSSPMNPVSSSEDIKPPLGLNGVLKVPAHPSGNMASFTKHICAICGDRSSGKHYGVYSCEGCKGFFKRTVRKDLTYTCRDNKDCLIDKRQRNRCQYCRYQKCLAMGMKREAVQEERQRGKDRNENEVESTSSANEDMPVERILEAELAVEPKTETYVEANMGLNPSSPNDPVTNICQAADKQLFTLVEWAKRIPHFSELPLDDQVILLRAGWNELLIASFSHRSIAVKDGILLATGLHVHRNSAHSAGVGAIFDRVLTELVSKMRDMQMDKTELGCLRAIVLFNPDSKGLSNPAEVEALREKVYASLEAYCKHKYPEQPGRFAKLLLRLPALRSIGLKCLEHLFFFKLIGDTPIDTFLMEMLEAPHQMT
Nuclear receptor subfamily 1 group I member 3, sequence (Q14994 whole entry, the tested form may be a part): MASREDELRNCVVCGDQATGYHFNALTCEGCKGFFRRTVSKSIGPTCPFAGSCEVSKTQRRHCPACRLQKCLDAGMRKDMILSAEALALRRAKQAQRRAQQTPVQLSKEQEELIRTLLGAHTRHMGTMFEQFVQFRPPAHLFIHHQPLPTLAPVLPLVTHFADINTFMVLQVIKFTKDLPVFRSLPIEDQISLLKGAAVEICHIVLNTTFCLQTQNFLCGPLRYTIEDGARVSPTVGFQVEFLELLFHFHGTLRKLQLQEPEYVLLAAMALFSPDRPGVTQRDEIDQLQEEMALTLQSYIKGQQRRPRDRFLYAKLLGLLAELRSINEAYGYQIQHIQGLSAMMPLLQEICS

As for `CC(C)(C)c1ccc(C(=O)NCc2ccc(NS(C)(=O)=O)cc2Cl)cc1`, the result in data set [1], in [2] and in data set [9] was inactive. Moreover, the Activity entry in data set [3] is “Not Active”; in data set [4], 129%; on Bile acid receptor, 50%; in data set [6], 325%. For the same compound, the inhibition result in data set [5] is “inactive”. The same compound gave an Emax in [7] of 30%. For the same compound, the remaining at 1 h, 10 µM in [8] is greater than 50%.

(Values after ChEMBL document CHEMBL4017509, “A Dual Modulator of Farnesoid X Receptor and Soluble Epoxide Hydrolase To Counter Nonalcoholic Steatohepatitis” (J Med Chem, 2017).)
